{"source": "paper PMC7729281", "about": "(Biochemistry, 2020)", "key": {"h15-LOX-1 [1]": {"target": "T1, h15-LOX-1 (Homo sapiens, UniProt P16050)", "T1 sequence (P16050 1-662)": "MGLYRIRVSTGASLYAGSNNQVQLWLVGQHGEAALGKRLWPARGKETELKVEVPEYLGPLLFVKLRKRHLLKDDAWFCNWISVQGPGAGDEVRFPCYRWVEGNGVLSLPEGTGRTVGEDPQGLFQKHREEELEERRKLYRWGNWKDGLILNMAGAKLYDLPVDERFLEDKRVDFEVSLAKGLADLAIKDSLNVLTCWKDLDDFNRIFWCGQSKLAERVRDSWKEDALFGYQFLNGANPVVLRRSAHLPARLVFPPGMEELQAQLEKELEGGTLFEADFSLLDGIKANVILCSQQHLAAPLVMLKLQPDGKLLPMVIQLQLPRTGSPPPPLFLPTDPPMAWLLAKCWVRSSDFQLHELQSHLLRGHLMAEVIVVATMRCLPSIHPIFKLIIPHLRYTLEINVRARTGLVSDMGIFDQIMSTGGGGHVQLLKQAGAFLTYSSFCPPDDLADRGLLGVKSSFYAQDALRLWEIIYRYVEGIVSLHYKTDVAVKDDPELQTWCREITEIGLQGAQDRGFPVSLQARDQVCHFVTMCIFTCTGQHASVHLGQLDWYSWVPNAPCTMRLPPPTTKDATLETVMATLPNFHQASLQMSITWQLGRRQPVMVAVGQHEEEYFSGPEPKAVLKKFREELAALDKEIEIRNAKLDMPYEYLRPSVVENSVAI", "test": "Allosteric modulation of 14S-HpDHA epoxidation by h15-LOX-1", "format": "biochemical", "procedure,_shortened": "(§1)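 Recombinant human h15-LOX-1 (0.125 μM, 25 mM HEPES pH 7.5, 20 min) or h12-LOX (0.3 μM, pH 8.0, 1 h) reacted at room temperature with 1 μM 14S-HpDHA while oxylipin modulator was titrated (1–100 μM), or with 14S-HpDHA varied alone (1–50 μM). Products were reduced and analysed by LC-MS. Dehydration (epoxide) versus oxygenation product percentages were calculated, N = 3.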"}, "h12-LOX [2]": {"target": "T2, h12-LOX (Homo sapiens, UniProt P18054)", "T2 sequence (P18054 1-663)": "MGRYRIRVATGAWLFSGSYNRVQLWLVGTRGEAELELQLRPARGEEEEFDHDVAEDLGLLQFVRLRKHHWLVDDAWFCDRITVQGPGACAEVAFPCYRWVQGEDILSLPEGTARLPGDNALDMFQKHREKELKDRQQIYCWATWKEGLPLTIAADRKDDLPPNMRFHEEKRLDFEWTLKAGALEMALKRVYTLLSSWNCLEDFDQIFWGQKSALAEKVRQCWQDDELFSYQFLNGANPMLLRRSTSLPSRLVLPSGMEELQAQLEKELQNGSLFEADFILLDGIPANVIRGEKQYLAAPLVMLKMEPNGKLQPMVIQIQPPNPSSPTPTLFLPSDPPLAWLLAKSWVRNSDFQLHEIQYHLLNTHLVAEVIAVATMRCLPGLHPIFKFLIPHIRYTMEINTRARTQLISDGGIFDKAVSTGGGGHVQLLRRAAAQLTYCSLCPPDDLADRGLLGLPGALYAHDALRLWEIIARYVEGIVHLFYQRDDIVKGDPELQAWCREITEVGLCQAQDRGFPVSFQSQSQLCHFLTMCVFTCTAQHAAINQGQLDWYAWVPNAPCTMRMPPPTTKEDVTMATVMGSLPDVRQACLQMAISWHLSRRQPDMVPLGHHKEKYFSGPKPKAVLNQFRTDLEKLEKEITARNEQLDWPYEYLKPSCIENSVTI", "test": "Allosteric modulation of 14S-HpDHA epoxidation by h12-LOX", "format": "biochemical", "conditions": "14S-HpDHA titrated 1 to 50 μM, 76% at start", "procedure,_shortened": "as §1"}, "h12-LOX [3]": {"target": "T2, h12-LOX", "test": "Product analysis of h12-LOX reactions", "format": "biochemical", "conditions": "h12-LOX + 1 μM 14S-HpDHA, 60 min, pH 8.0, ambient O2", "procedure,_shortened": "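h15-LOX-1 (0.125 μM, pH 7.5) or h12-LOX (0.300 μM, pH 8.0) was reacted in 25 mM HEPES at room temperature under ambient O2. Substrates were 10 μM DHA for 1 min (monitored at 234 nm) or 1 μM 14S-HpDHA for 20 min (h15-LOX-1) or 1 h (h12-LOX) (monitored at 270 nm). Reactions were quenched with acetic acid, spiked with d5-maresin-1, extracted into DCM and background-subtracted against a no-enzyme control. Split samples were run with or without trimethyl phosphite reduction. Products were identified by C18 LC-MS/MS (qTOF), N = 3.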"}, "h12-LOX [4]": {"target": "T2, h12-LOX", "test": "Steady-state kinetics of h12-LOX"}, "h15-LOX-1 [5]": {"target": "T1, h15-LOX-1", "test": "Steady-state kinetics of h15-LOX-1"}, "[6]": {"conditions": "h12-LOX + substrate, 25 mM HEPES pH 8.0, RT"}, "[7]": {"conditions": "h15-LOX-1 + substrate, 25 mM HEPES pH 7.5, RT"}}, "note": "Several values for one entry are separate records, joined by “and”; a condition that tells them apart may be missing. Equal entries are not always repeated."}
{"molecule": "CC/C=C\\C/C=C\\C[C@@H](/C=C/C=C\\C/C=C\\C/C=C\\CCC(=O)O)OO", "note": "[14S-HpDHA, 14S-hydroperoxy-4Z,7Z,10Z,12E,16Z,19Z-docosahexaenoic acid]", "values": [{"measurement": "7S,14S-EZE-diHDHA (oxygenation product)", "setting": "h15-LOX-1 [1]; h15-LOX-1, 14S-HpDHA at high concentration (50 μM)", "result": "76 ± 0.5", "unit": "%"}, {"measurement": "7R/S,14S-EEE-diHDHA (epoxide degradation product)", "setting": "h15-LOX-1 [1]; h15-LOX-1, 14S-HpDHA at low concentration (1 μM)", "result": "71 ± 11", "unit": "%"}, {"measurement": "epoxidation product at end of titration", "setting": "h12-LOX [2]", "result": 19, "unit": "%"}, {"measurement": "product profile: 7S,14S-EZE-diHpDHA", "setting": "h12-LOX [3]", "result": "12% and 12 ± 2%"}, {"measurement": "product profile: 13S,14S-epoxy-DHA (detected as 7S/R,14S-EEE-diHDHA)", "setting": "h12-LOX [3]", "result": "76% and 76 ± 11%"}, {"measurement": "product profile: 14S,20-diHpDHA", "setting": "h12-LOX [3]", "result": "13% and 13 ± 9%"}, {"measurement": "fold difference of 13S,14S-epoxy-DHA biosynthetic flux", "setting": "h12-LOX [4]; h12-LOX + 14S-HpDHA", "result": 1.0}, {"measurement": "13S,14S-epoxy-DHA biosynthetic flux", "setting": "h12-LOX [4]; h12-LOX + 14S-HpDHA, B.F. = kcat/KM * % product", "result": 0.0018}, {"measurement": "Km", "setting": "h12-LOX [4]; [6]", "result": "88 ± 16", "unit": "µM"}, {"measurement": "kcat", "setting": "h12-LOX [4]; [6]", "result": "0.22 ± 0.02", "unit": "s⁻¹"}, {"measurement": "reduction of kcat", "setting": "h12-LOX [4]; h12-LOX, 14S-HpDHA relative to DHA", "result": 60, "unit": "fold"}, {"measurement": "fold difference of kcat/KM", "setting": "h12-LOX [4]; h12-LOX, kcat/KM of enzyme with DHA set to 1 (Table 5)", "result": "−5880"}, {"measurement": "kcat", "setting": "h15-LOX-1 [5]; h15-LOX-1", "result": "2e+06 ± 40000", "unit": "M⁻¹ s⁻¹"}, {"measurement": "13S,14S-epoxy-DHA biosynthetic flux", "setting": "h15-LOX-1 [5]; h15-LOX-1 + 14S-HpDHA, B.F. = kcat/KM * % product", "result": 0.078}, {"measurement": "Km", "setting": "h15-LOX-1 [5]; [7]", "result": "18 ± 1", "unit": "µM"}, {"measurement": "kcat", "setting": "h15-LOX-1 [5]; [7]", "result": "2.0 ± 0.04", "unit": "s⁻¹"}, {"measurement": "fold difference of kcat/KM", "setting": "h15-LOX-1 [5]; h15-LOX-1, kcat/KM of enzyme with DHA set to 1 (Table 5)", "result": "−3.2"}, {"measurement": "kcat of h15-LOX-1 greater than that of h12-LOX", "setting": "h15-LOX-1 [5]; substrate 14S-HpDHA", "result": "~10", "unit": "fold"}]}
